Bioassay records: PubChem, several laboratories
Shown are actives, neighbours in structure and some others; about 2.9% of the full set was active somewhere.
APOBEC3A inh = human APOBEC3A DNA deaminase inhibition | P31941 | recombinant A3A, FAM/TAMRA ssDNA deamination fluorescence | inhibition, % at 20 µM | hit rate 0.41% among 330,000;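 active means at least 40% inhibition at 20 µM here, with at most 30% in a related deaminase screen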
ABHD5-PLIN5 inh = inhibitors of human ABHD5-perilipin-5 interaction. Q00G26+Q8WTS1. Split G. princeps luciferase complementation, luminescence, 4 h. inhibition, % at 4 µM. hit rate 0.78% among 360,000;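 active means inhibition above the mean inhibition across every tested compound plus 3 SD, cut at about 22% in these data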
Target sequence (Q00G26 whole entry, looked up): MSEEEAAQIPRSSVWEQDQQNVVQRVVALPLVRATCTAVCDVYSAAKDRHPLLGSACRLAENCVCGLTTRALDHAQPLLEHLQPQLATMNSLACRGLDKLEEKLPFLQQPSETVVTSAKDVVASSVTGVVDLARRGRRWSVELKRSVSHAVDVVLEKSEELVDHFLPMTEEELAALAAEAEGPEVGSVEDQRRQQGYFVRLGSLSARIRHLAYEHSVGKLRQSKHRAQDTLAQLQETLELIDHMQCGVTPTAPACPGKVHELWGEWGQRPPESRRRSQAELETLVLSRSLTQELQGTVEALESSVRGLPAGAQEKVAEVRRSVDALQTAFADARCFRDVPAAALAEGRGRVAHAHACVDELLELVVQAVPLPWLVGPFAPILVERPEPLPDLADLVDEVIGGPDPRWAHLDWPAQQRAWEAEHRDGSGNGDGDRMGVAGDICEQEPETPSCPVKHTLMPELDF
Target sequence (Q8WTS1 whole entry, looked up): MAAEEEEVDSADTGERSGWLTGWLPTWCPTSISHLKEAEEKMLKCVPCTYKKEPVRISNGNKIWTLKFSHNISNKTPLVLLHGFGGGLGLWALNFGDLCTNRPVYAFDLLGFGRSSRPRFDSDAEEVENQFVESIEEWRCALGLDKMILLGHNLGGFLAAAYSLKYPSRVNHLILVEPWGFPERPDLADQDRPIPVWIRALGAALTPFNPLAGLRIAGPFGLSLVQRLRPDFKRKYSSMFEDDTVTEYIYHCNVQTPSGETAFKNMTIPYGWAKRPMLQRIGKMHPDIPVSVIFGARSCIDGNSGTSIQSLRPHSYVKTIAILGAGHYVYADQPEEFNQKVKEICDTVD
PRMT1 inh = inhibitors of human PRMT1. Q99873. hit rate 1.3% among 370,000. recombinant PRMT1, activity-based probe fluorescence polarization. inhibition, % at 2.79 µM;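 active means inhibition above about 21% made by adding two undisclosed values, limit read from the data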
APOBEC3G inh = inhibitors of human APOBEC3G DNA deaminase. Q9HC16. recombinant A3G, ssDNA deamination FAM/TAMRA fluorescence. inhibition, % at 20 µM. hit rate 0.28% among 330,000. AID 493012;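 active means inhibition of at least 40% at 20 µM, with no more than 30% in the related APOBEC3A deaminase screen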
HCV core dimer = HCV core protein dimerization inhibition. TR-FRET GST/Flag-core106 dimerization, 1536-well. inhibition, % at 5 µM. hit rate 0.33% among 300,000;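 active means inhibition above the mean of all tested compounds plus 3 SD, set per screening campaign, cut at about 45% in these data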
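System – GST-tagged and Flag-tagged HCV core protein residues 1-106 · Repeats – one well for each compound · Technique – TR-FRET 671 and 617 nm emission · Doses – one concentration, 5 µM, in 0.5% DMSO · Times – 4 h, 22.5 °C incubation · Also added – Eu donor and XL665 acceptor anti-tag antibodies · Measure – percent inhibition of core106 dimerization signal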
NS3 helicase inh = HCV NS3 helicase inhibition | NS3 helicase DNA unwinding, Cy5 molecular beacon fluorescence | hit rate 0.56% among 290,000 | AID 1800 | inhibition, % at 10.9 µM;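 active means inhibition above the mean of all tested compounds plus 3 SD, set per campaign, cut at about 35% in these data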
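Compound dosing – single dose, 10.9 µM nominal final, DMSO 0.8% final · System – NS3 helicase fragment of HCV · Buffer or medium – MOPS pH 6.5, MgCl2, DTT, Tween20, BSA · Signal – Cy5 beacon fluorescence read at start and 1 h · Also added – annealed dual-labelled DNA beacon duplex, ATP-started · Schedule – 1 h at 25 °C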
A3G conf = confirmation of human APOBEC3G DNA deaminase inhibitors; shares compounds with APOBEC3G inh; recombinant A3G ssDNA deaminase, UDG/FAM-TAMRA fluorescence; inhibition, % at 20 µM; hit rate 72% among 890; AID 493152;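 active means inhibition reaching a set limit in any replicate at 20 µM, the limit being 80% of the first screen's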
UDG ctr A3G = E. coli UDG inhibition in APOBEC3G counter-screen; shares compounds with APOBEC3G inh; UDG counterscreen, FAM/TAMRA oligo fluorescence; inhibition, % at 20 µM; 710 tested, under 10 active; AID 504715;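 active means compounds giving 40% or more inhibition at 20 µM in any one of the three replicates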;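 further: inhibitors lower the FAM signal released by uracil excision and alkaline cleavage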
Large screens that a line does not name were inactive (follow-up assays come after a bar, where shown).

COc1ccc(NC(=O)CN2C(=O)/C(=C3\SC(=S)N(CCC(=O)O)C3=O)c3ccccc32)cc1	APOBEC3G inh 53.2 (no result: PRMT1 inh) | A3G conf 71.4 | UDG ctr A3G inactive
CCC1S/C(=N/N=C/c2ccco2)N(Cc2ccccc2C)C1=O (stereo not drawn)	none
O=C(c1ccccc1)N1CCC(=O)N1c1ccccc1	APOBEC3G inh 40 | A3G conf inactive | UDG ctr A3G inactive
Cc1cc(-c2n[nH]c(=S)n2/N=C/c2sccc2C)n[nH]1	APOBEC3G inh 57 | A3G conf 86 | UDG ctr A3G inactive
Oc1ccc(-c2nc(=S)[nH][nH]2)cc1	APOBEC3G inh 64 | A3G conf 90 | UDG ctr A3G inactive
COC(=O)/C=C1\SC(N2CCOCC2)=C(c2ccc(OC)cc2)C1=O	APOBEC3G inh 55 | A3G conf 20 | UDG ctr A3G inactive
CCOC(=O)N1CCC(N2Cc3cccc(C(=O)NCc4ccc(OC)cc4)c3C2=O)CC1	none (no result: ABHD5-PLIN5 inh, PRMT1 inh)
Cc1cc(C(=O)CSc2nnc(N)s2)c(C)n1CCc1ccc(Cl)cc1	none
CCOC(=O)CC(=O)CSc1nc2c(cc1C#N)CCC2	none
Cc1nn(Cc2ccccc2)c(C)c1CNC(=O)[C@H](C)N=C1NS(=O)(=O)c2ccccc21	none (no result: APOBEC3A inh, APOBEC3G inh, HCV core dimer, NS3 helicase inh)
O=C(O)c1ccc2c3c(ncnc13)-c1ccccc1C2=O	APOBEC3G inh 61 (no result: ABHD5-PLIN5 inh, PRMT1 inh) | A3G conf 41 | UDG ctr A3G inactive
CCOC(=O)c1c(NC(=O)c2ccccc2Cl)sc2c1CCc1ccccc1-2	APOBEC3G inh 57 | A3G conf 75 | UDG ctr A3G inactive
COc1ccc(-c2nc(=S)[nH][nH]2)cc1	APOBEC3G inh 62 | A3G conf 95 | UDG ctr A3G inactive
CCn1cc(C(=O)NCC(OC)OC)c(=O)c2cc(S(=O)(=O)N3CCC(C)CC3)ccc21	APOBEC3G inh 59 | A3G conf inactive | UDG ctr A3G inactive
Cc1occc1-c1n[nH]c(=S)n1-c1ccccc1	APOBEC3G inh 42 | A3G conf 14 | UDG ctr A3G inactive
CCOC(=O)c1sc(=S)n(C)c1NC(=O)c1cccc(Br)c1	APOBEC3G inh 47 | A3G conf inactive | UDG ctr A3G inactive
C/C=C(/C)C(=O)Nc1cccc(C2=NOC3(C2)C[C@H](C(N)=O)N(C(=O)c2ccc(Cl)cc2)C3)c1 (stereo partly drawn)	none (no result: NS3 helicase inh)
O=C(CC1CCCC1)Nc1cc(S(=O)(=O)N2CCOCC2)ccc1O	APOBEC3G inh 57 (no result: HCV core dimer, NS3 helicase inh) | A3G conf 33 | UDG ctr A3G inactive
O=C(/C=C/[C@H]1O[C@@H](n2ccc(=O)[nH]c2=O)[C@H](O)[C@@H]1O)NCCN1CCOCC1	none (no result: APOBEC3A inh, APOBEC3G inh, HCV core dimer, NS3 helicase inh)
COc1ccc(-c2noc(N3CCCC(C(=O)Nc4ccc(C(C)=O)cc4)C3)n2)cc1 (stereo not drawn)	none
Cc1ccc(C)c(NC(=O)CN(C)C(=O)c2ccc(-n3cncn3)c([N+](=O)[O-])c2)c1	APOBEC3G inh 68.9 (no result: NS3 helicase inh) | A3G conf inactive | UDG ctr A3G inactive
CCOC(=O)c1c(NC(=O)c2ccccc2)sc2c1CCc1ccccc1-2	APOBEC3G inh 58 | A3G conf 16 | UDG ctr A3G inactive
CC(C)CC(=O)N[C@H](C(=O)N[C@H](C(=O)N[C@@H](CC(C)C)[C@@H](O)CC(=O)N[C@@H](C)C(=O)N[C@@H](CC(C)C)[C@@H](O)CC(=O)O)C(C)C)C(C)C	APOBEC3G inh 75 (no result: HCV core dimer) | A3G conf inactive
Cc1cc(NC(=O)CSc2nnc(COc3ccccc3)o2)no1	none
CCCn1c(N)c(N(CCOC)C(=O)c2cc(Cl)nc3ccccc23)c(=O)[nH]c1=O	none (no result: NS3 helicase inh)
Cc1ccc(-n2c(-c3ccco3)n[nH]c2=S)cc1	APOBEC3G inh 45 | A3G conf 72 | UDG ctr A3G inactive
CCn1c(CN2CCOCC2)nnc1SCC(=O)Nc1ccc(C(C)=O)cc1	none
Cc1ccc2nc(Cl)c(C3CC(c4ccco4)=NN3C(=O)CCCC(=O)O)cc2c1 (stereo not drawn)	none
Cc1ccsc1/C=N/n1c(-c2ccccn2)n[nH]c1=S	APOBEC3G inh 60 | A3G conf 63 | UDG ctr A3G inactive
S=c1[nH]nc(-c2ccccc2Cl)n1/N=C/C=C/c1ccco1	none
Cc1cccn2c(=O)c3cc(C(=O)NCc4ccco4)c(=N)n(CCOCCO)c3nc12	APOBEC3G inh 58.5 (no result: PRMT1 inh) | A3G conf inactive
Cn1c(CSc2nc3ccccc3s2)n[nH]c1=S	APOBEC3G inh 48 | A3G conf 58 | UDG ctr A3G inactive
Cc1noc(C)c1NC(=O)N(C)C[C@H]1Oc2ccc(NC(=O)Nc3ccc(C(F)(F)F)cc3)cc2C(=O)N([C@H](C)CO)C[C@@H]1C	none (no result: HCV core dimer, NS3 helicase inh)
S=c1[nH]nc(-c2ccco2)n1/N=C/c1c(Cl)cccc1Cl	APOBEC3G inh 43 | A3G conf 71 | UDG ctr A3G inactive
O=C1N[C@@H](Cc2ccccc2)C(=O)N2[C@@H]3N(S(=O)(=O)c4ccccc4)c4ccccc4[C@]3(Br)C[C@@H]12	none (no result: NS3 helicase inh)
O=C(NCc1nnc(SCC(=O)N2CCCCCC2)o1)c1ccco1	APOBEC3G inh 77.3 | A3G conf inactive | UDG ctr A3G inactive
CCOC(=O)N1CCN(Cc2ccc3c(c2)OCO3)CC1	none
COc1ccc(/C=N/n2c(-c3cccs3)n[nH]c2=S)cc1	none
S=c1[nH]c(-c2ccccc2)cn1/N=C/c1cccnc1	APOBEC3G inh 50 | A3G conf 73 | UDG ctr A3G inactive
COc1cc(/C=N/n2c(-c3ccccc3)n[nH]c2=S)cc(OC)c1O	APOBEC3G inh 48.3 | A3G conf 63.8 | UDG ctr A3G inactive
N#Cc1cn(CC(=O)O)c2ccccc12	APOBEC3G inh 70 | A3G conf inactive | UDG ctr A3G inactive
COc1ccc(-c2nc(=S)[nH][nH]2)cc1OC	APOBEC3G inh 61 | A3G conf 93 | UDG ctr A3G inactive
Cc1ccccc1C(=O)Nc1c(C(=O)N(CCN(C)C)Cc2ccco2)oc2ccccc12	none
Cc1c(O)cc2c(c1O)C(=O)CC(c1ccc(O)cc1)O2 (stereo not drawn)	APOBEC3G inh 56.4 | A3G conf 69.3
O=C(NCC(=O)N1CCN(C(c2ccccc2)c2ccccc2)CC1)c1ccccc1Br	none (no result: APOBEC3A inh, APOBEC3G inh, HCV core dimer, NS3 helicase inh)
COc1ccc(CCN2CC(C(=O)NCCc3ccc(C(F)(F)F)cc3)CCC2=O)cc1 (stereo not drawn)	none
CCN1CCN(c2nc(C)nc3c2sc(=S)n3C)CC1	APOBEC3G inh 46 (no result: HCV core dimer) | A3G conf 45
CCOC(=O)c1sc(=S)n(-c2ccc(C)cc2)c1N	none
Cc1ccc(NC(=O)NNS(=O)(=O)c2ccc(Br)cc2)cc1	none
CCOC(=O)c1c(NC(=O)c2ccccc2C(=O)O)sc2c1CCCC2	none
Cc1cccc(-c2cccc3c4c([nH]c23)[C@@H]2C[C@H](N(C)C(=O)Nc3ccccc3)[C@H]([C@H](C)O)CN2CC4)c1	none (no result: APOBEC3A inh, ABHD5-PLIN5 inh, APOBEC3G inh, HCV core dimer, NS3 helicase inh)
CCOC(=O)c1c(C)oc2c1c(C=NCC1CCCO1)c(O)c1ccccc12 (stereo not drawn)	none (no result: APOBEC3A inh, APOBEC3G inh, HCV core dimer)
COc1ccc2cc(/C=C3\SC(=S)NC3=O)c(N3CCOCC3)nc2c1	none
